Data on 19 compounds can be found in PubChem BioAssay.

Test [1] is described as follows: S. cerevisiae growth inhibition in permissive medium (OD615), pilot counter-assay for S. cerevisiae lifespan shortening project, permissive growth control (AID 705;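 active = growth inhibition above 25% in both replicates, a cutoff set 3 SD above the mean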). The note with it: OD615, 24 h, at 10 µM, stronger effect = higher value. The procedure, abridged: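 assay system = Saccharomyces cerevisiae strain carrying genetically modified DeaD replicative-lifespan system | medium = SC raffinose/galactose permissive medium | dosing = 10 µM single dose, 0.25% DMSO | schedule = 24 h compound exposure at 30 °C after 4 h pre-growth | measured by = OD at 615 nm | read-out basis = growth inhibition from lowered OD615 after 24 h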

The nature of test [2]: S. cerevisiae growth inhibition in restrictive medium, OD615, pilot screen, restrictive growth control, yeast lifespan reduction project (AID 706;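 active = growth inhibition above a set limit, 3 SD over mean compound inhibition, in both replicates, cut at about 43% in these data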). As to conditions: OD615, 48 h, at 10 µM, stronger effect = higher value. The gist of the method: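 Buffer or medium: CSMM-D glucose medium. Material: genetically modified Saccharomyces cerevisiae, DeaD replicative lifespan assay strain. Times: 48 h compound exposure at 30 °C. Measured by: optical density at 615 nm.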

The nature of test [3]: doxorubicin toxicity protection in MRP-1 cells – H69AR cells, CellTiter-Glo, duplicate, MRP-1 activator project, pilot screen (AID 807;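 active = viability increase at or above a cutoff of the median across tested compounds plus 3 SD, cut at about 8.5% in these data, passing the limit was not always enough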;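 note: compound pretreatment 18-22 h then 72 h combined with doxorubicin; 0% = doxorubicin alone and 100% = vehicle without doxorubicin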). The note with it: H69AR viability with doxorubicin, CellTiter-Glo luminescence; at 10 µM; stronger effect = higher value.
A short description of test [4]: viability of HCT116 without oncogenic beta-catenin – human colon tumor cells, pilot screen (AID 823;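 active = cell viability at or below a set limit in both duplicate runs, the limit being the all-compound median minus 4 SD, cut at about 23% in these data, passing the limit was not always enough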;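 note: 0% = wells killed by 20 µM Hyamine and 100% = untreated DMSO cell wells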). As to conditions: HCT116 beta-catenin knockout viability, CellTiter-Glo, 60 h; at 10 µM; stronger effect = lower value.
Test [5] in a line: viability of PTEN-null HCT116 cells – cell-based, HCT116 clonal line, CellTiter-Glo, pilot screen (AID 824;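 active = viability at or below 27.92% in each of two runs, the all-compound median minus 4 SD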;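 note: 0% = 20 µM Hyamine control and 100% = vehicle cell control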). The note with it: HCT116 PTEN-deleted viability, 60 h, at 10 µM, stronger effect = lower value.
A short description of test [6]: RAM pathway blockade in budding yeast – dse1pr::URA3 reporter, 5-FOA selection, pilot screen (AID 869).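 Note: 0% = DMSO wells with no growth and 100% = 10 µM 1-NA-PP1 with full growth; RAM network block rescues cells from 5-FOA so hits raise OD615 growth.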 The note with it: S. cerevisiae dse1pr::URA3 5-FOA growth, OD615, 2 d; at 10 µM; stronger effect = higher value; strain carries analog-sensitive mutant Cbk1 kinase.
Test [7] is described as follows: RAM signaling pathway blockade in yeast – S. cerevisiae, Pdr1DBD-CYC8 efflux-inhibited sensitized strain, primary screen (AID 1298;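 active = RAM network inhibition above 8.4% in each of two replicates, 3 SD over the compound average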;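 note: 0% = DMSO untreated cells without growth and 100% = 10 µM 1-NA-PP1 full growth; higher means more yeast growth rescued from 5-FOA killing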). The note with it: S. cerevisiae cbk1-as DSE1-URA3 strain, 5-FOA growth OD615, 2 d; at 50 µM; stronger effect = higher value.

Each structure is given as a SMILES string. A number with no mark means an inactive call. Results filed as inconclusive are left out. Activity calls are given as the source filed them.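 Rule for the calls, unless noted: active = inhibition over a set limit, the all-compound mean plus 3 SD, in both replicate runs; inconclusive = over that limit in just one replicate run; inactive = at or under that limit in both runs.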

Turning to `CC(=O)CCS(=O)(=O)c1ccc(C)c(C)c1`, the results for the growth inhibition in test [1] and in test [2] were -1.55% and -7.75%, respectively. In addition, the viability increase in test [3] was -6.33%. Also, the viability in test [4] was 71.6%; in test [5], 90.2%. In addition, the inhibition in test [6] is 0.885%. Also, in test [7], the RAM network inhibition was 1.15%.

`CCOC(=O)CN1CC23C=CC(O2)C(C(=O)Nc2ccc4c(c2)OCO4)C3C1=O` (stereo not given): the growth inhibition in test [1] is -0.14%; in test [2] it was 3.22%. For the same compound, the viability increase in test [3] is -1.01%. In addition, the viability is 107% in test [4] and 103% in test [5]. In addition, in test [6], the inhibition was 2.71%. Moreover, in test [7], the RAM network inhibition is 1.23%.

As to `CCN1CCN(Cc2nc3c(c(=O)n(C)c(=O)n3C)n2CCCc2ccccc2)CC1`, the growth inhibition in test [1] is -5.05%; in test [2], -8.71%. Also, the viability increase in test [3] was -4.04%. Further, the viability in test [4] is 91%. In test [6], the inhibition is 0.665%. In addition, the RAM network inhibition in test [7] was 7.54%.

As to `O=C(CN1C(=O)c2cccc3cccc1c23)N1CCN(c2ccc(F)cc2)CC1`, the growth inhibition in test [1] is -26.6%; in test [2] it was -0.695%. Further, the viability increase in test [3] is -2.42%. The viability in test [4] was 94.1%. Besides, the inhibition in test [6] is 2.49%. The RAM network inhibition in test [7] is 8.63%.

`CCCC(=O)Nc1cc(C)c(NC(=O)Cc2ccccc2)cn1`: the growth inhibition in test [1] was 2.84%; in test [2], 6.81%. Further, the viability increase in test [3] is -1.76%. In test [4], the viability is 98.2%. Moreover, in test [6], the inhibition is 0.135%. Further, in test [7], the RAM network inhibition is 2.84%.

For `CC(CNCc1ccc2c(c1)OCO2)NCc1ccc2c(c1)OCO2` (stereo not given), the figures for the growth inhibition in test [1] and in test [2] were -14% and -7.7%, respectively. The viability increase in test [3] was -3.34%. The viability was 75% in test [4] and 77.2% in test [5]. Also, the inhibition in test [6] is -0.175%. In addition, the RAM network inhibition in test [7] was 1.32%.

With `Cc1cccc(-n2c(Cc3cc(=O)[nH]c(=O)[nH]3)nnc2SCC(=O)NCC2CCCO2)c1` (stereo not given), the growth inhibition in test [1] was -2.17%; in test [2], -13.5%. Further, the viability increase in test [3] is -2.52%. Further, the viability in test [4] is 93.5%; in test [5], 92.3%. Further, the inhibition in test [6] was 0.535%. Moreover, the RAM network inhibition in test [7] was -1.56%.

Regarding `O=c1[nH]c2ccc(S(=O)(=O)N3CCN(c4ccccc4F)CC3)cc2s1`, the growth inhibition in test [1] is -19.3%; in test [2] it was -7.76%. Also, in test [3], the viability increase was -4.17%. Also, the viability in test [4] is 93.3%. Moreover, the inhibition in test [6] is 0.75%. Besides, the RAM network inhibition in test [7] was 4.21%.

For the compound `CCOc1ccccc1C1C(C(N)=O)=C(C)Nc2nc(CCCO)nn21` (stereo not given), the figures for the growth inhibition in test [1] and in test [2] were -13.8% and 2.83%, respectively. Further, in test [3], the viability increase is -1.39%. The viability in test [4] is 100%; in test [5], 102%. The inhibition in test [6] is 2.46%. In test [7], the RAM network inhibition is -1.1%.

In the case of `CCOC(=O)C1CCCN(C(=O)C2CCCN(S(=O)(=O)c3ccc4c(c3)oc(=O)n4C)C2)C1` (stereo not given), the growth inhibition was -4.01% in test [1] and -0.98% in test [2]. Besides, the viability increase in test [3] was 0.99%. The viability in test [4] was 92.2%; in test [5], 94.5%. In addition, in test [6], the inhibition is 0.445%. Also, the RAM network inhibition in test [7] is -0.53%.

As for `Cn1cccc1Cc1nnc(SCC(=O)NC2CCCCC2)n1CCc1ccccc1`, the results for the growth inhibition in test [1] and in test [2] were 9.32% and 23.6%, respectively. For the same compound, the viability increase in test [3] was -2.17%. The values for the viability in test [4] and in test [5] were 79.6% and 81.5%, respectively. Further, the inhibition in test [6] was 1.58%. Moreover, the RAM network inhibition in test [7] was 8.9%.

For `Cc1ccc(OCCCC(=O)Nc2nncs2)cc1`, the figures for the growth inhibition in test [1] and in test [2] were -9.25% and -13.4%, respectively. Besides, in test [3], the viability increase is 0.75%. The viability in test [4] was 105%. For the same compound, the inhibition in test [6] was 1.92%. In test [7], the RAM network inhibition is 1.98%.

`COc1cc(=O)[nH]c(=O)n1C(=O)Cc1ccccc1`: the growth inhibition in test [1] is -1.48%; in test [2], -1.73%. The viability increase in test [3] was 0%. Moreover, the viability was 97.4% in test [4] and 104% in test [5]. Further, the inhibition in test [6] is -0.145%. The RAM network inhibition in test [7] was 4.08%.

As to `COC(=O)c1ccc(N2C(=O)CC(Sc3n[nH]c(C)n3)C2=O)cc1` (stereo not given), the figures for the growth inhibition in test [1] and in test [2] were 38.2% (active) and 19%, respectively. For the same compound, in test [3], the viability increase is 1.12%. In addition, the viability in test [4] is 96.6%; in test [5], 93.2%. Also, the inhibition in test [6] is 1.42%. In addition, in test [7], the RAM network inhibition is 2.32%.

On to `CCC(=O)NC(C)c1nc2ccccc2n1C` (stereo not given), for which the figures for the growth inhibition in test [1] and in test [2] were -9.66% and -2.13%, respectively. Moreover, in test [3], the viability increase was -1.61%. For the same compound, the viability in test [4] is 102%. Also, the inhibition in test [6] was 1.37%. In test [7], the RAM network inhibition is 7.64%.

For `COCCCNC(=O)c1cc2c(=O)n(C)c3ccccc3c2n1C`, the growth inhibition in test [1] was -7.96%; in test [2], -5.92%. Besides, in test [3], the viability increase is -7.13%. In addition, the viability in test [4] is 36.5%. Moreover, the inhibition in test [6] is 0.345%. Also, in test [7], the RAM network inhibition is 4.4%.

With `CC1CCC(NC(=O)Cn2c(=O)[nH]c3ccsc3c2=O)CC1` (stereo not given), the growth inhibition in test [1] was -13.7%; in test [2], -3.85%. In test [3], the viability increase was 1.29%. Besides, in test [4], the viability is 99.5%. Further, the inhibition in test [6] was 2.09%. The RAM network inhibition in test [7] is 4.16%.

Regarding `C#CCn1c(=NC(=O)c2cccs2)sc2cccc(OC)c21`, the figures for the growth inhibition in test [1] and in test [2] were -11.2% and -16.3%, respectively. Further, the viability increase in test [3] is -3.51%. Also, the viability in test [4] is 79.6%; in test [5] it was 73.9%. For the same compound, the inhibition in test [6] was 3.34%. Further, the RAM network inhibition in test [7] was 7.2%.

In the case of `Cc1cnn(C(=O)c2ccccc2Br)c1`, the growth inhibition in test [1] was 3.79%; in test [2] it was -3.8%. Moreover, the viability increase in test [3] was -1.43%. The viability in test [4] is 109%; in test [5], 103%. Also, the inhibition in test [6] is -0.355%. The RAM network inhibition in test [7] was 1.6%.
